Active and inactive are the calls of the source. The rule behind the calls is not given here.
Assays:
[1] = Positive inotropic activity in perfused rabbit left atrium assessed as increase in stroke volume at 10 uM; type: functional, Oryctolagus cuniculus, Cardiac atrium
In short: (§1)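 Field-stimulated at a fixed 1.5 Hz, 60 min stabilization. Single dose, DMSO-dissolved and buffer-diluted, applied after a control circulation; 12-min circulations. Stroke volume read from the cannula water column at end diastole every 2 min, reported as mean % increase.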

[2] = Chronotropic effect in perfused rabbit left atrium assessed as heart rate at 10 uM by electrocardiogram analysis (Rvb= 146.80 +/- 0.09 Hz); type: functional, Oryctolagus cuniculus, Cardiac atrium
Oryctolagus cuniculus [3] = species on record: Oryctolagus cuniculus; experiment: Positive inotropic activity in perfused rabbit left atrium assessed as increase in stroke volume at 10 uM/L; type: functional, tissue-based; conditions: Cardiac atrium, TDE = time-dependent effect; in short: as §1
Oryctolagus cuniculus [4] = species on record: Oryctolagus cuniculus; experiment: Negative inotropic activity in perfused rabbit left atrium assessed as stroke volume at 10 uM; type: functional, tissue-based; conditions: Cardiac atrium; in short: as §1
[5] = Chronotropic effect in perfused rabbit left atrium assessed as heart rate at 10 uM by electrocardiogram analysis (Rvb= 152.20 +/- 0.42 Hz); type: functional, Oryctolagus cuniculus, Cardiac atrium

SMILES | Activity [1] [%] | Activity (Oryctolagus cuniculus [4]) | also measured
O=C(CN1CCN(Cc2ccccc2F)CC1)Nc1ccc2c(c1)OCC(=O)N2 | 4.29 |  | Activity [2]: 139.1 Hz; Activity (Oryctolagus cuniculus [3]): tde
Cc1ccc(COc2ccc3cc(CN4CCN(CC(=O)Nc5ccc6c(c5)OCC(=O)N6)CC4)ccc3c2)cc1 |  | Active | 
COc1ccc(COc2ccc3cc(CN4CCN(CC(=O)Nc5ccc6c(c5)OCC(=O)N6)CC4)ccc3c2)cc1 |  | Active | 
O=C(CN1CCN(Cc2ccc(Cl)cc2)CC1)Nc1ccc2c(c1)OCC(=O)N2 |  | Active | 
O=C(CN1CCN(Cc2c(Cl)cccc2Cl)CC1)Nc1ccc2c(c1)OCC(=O)N2 |  | Active | 
O=C(CN1CCN(Cc2ccc3cc(OCc4cccc(Cl)c4)ccc3c2)CC1)Nc1ccc2c(c1)OCC(=O)N2 |  | Active | 
O=C(CN1CCN(Cc2ccc3cc(OCc4ccccc4)ccc3c2)CC1)Nc1ccc2c(c1)OCC(=O)N2 |  | Active | 
COc1cccc(CN2CCN(CC(=O)Nc3ccc4c(c3)OCC(=O)N4)CC2)c1 | 3.23 |  | 
Cc1[nH]c(=O)c(C#N)cc1-c1ccncc1 [MILRINONE] | 1.67 |  | 
O=C(CN1CCN(Cc2cccc(Cl)c2)CC1)Nc1ccc2c(c1)OCC(=O)N2 |  | Active | 
O=C(CN1CCN(Cc2ccccc2Br)CC1)Nc1ccc2c(c1)OCC(=O)N2 | 1.43 |  | 
O=C(CN1CCN(Cc2ccccc2)CC1)Nc1ccc2c(c1)OCC(=O)N2 |  | Active | 
O=C(CN1CCN(Cc2ccc(F)cc2)CC1)Nc1ccc2c(c1)OCC(=O)N2 |  | Active | 
O=C(CN1CCN(Cc2ccc3c(c2)OCO3)CC1)Nc1ccc2c(c1)OCC(=O)N2 |  | Active | 
Cc1ccc(CN2CCN(CC(=O)Nc3ccc4c(c3)OCC(=O)N4)CC2)cc1 | 5.09 |  | Activity (Oryctolagus cuniculus [3]): tde; Activity [5]: 142.2 Hz
COc1ccc(CN2CCN(CC(=O)Nc3ccc4c(c3)OCC(=O)N4)CC2)cc1 |  | Active | 

Reference: ChEMBL document CHEMBL1152481, “Synthesis of 2-(4-substitutedmethylpiperazin-1-yl)-N-(3,4-dihydro-3-oxo-2H-benzo[b][1,4]oxazin-7-yl)acetamides and their positive inotropic evaluation” (2009)
